Measurements as given in ChEMBL document CHEMBL1649289, “Paradoxical growth of Candida dubliniensis does not preclude in vivo response to echinocandin therapy” (2009).
In brackets after ≈: the same amount, converted by molar mass.

Key:
Assay type in all cases: functional
Candida dubliniensis [1] = test: Antifungal activity against Candida dubliniensis FMR 10032 infected in immunosuppressed OF1 mouse assessed as fungal count in spleen at 1 mg/kg/day, iv […]
Procedure, shortened: (§1)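 Male OF1 mice, 10 per group, were immunosuppressed on infection day with cyclophosphamide 200 mg/kg i.p. plus 5-fluorouracil 150 mg/kg i.v., then challenged i.v. with 1.5 × 10^5 CFU. Drug was given at 1 mg/kg i.v. once daily for 5 days, starting 24 h after challenge. One day after treatment ended, kidney and spleen homogenates were plated in 10-fold dilutions on Sabouraud agar (35°C, 3 days) and mean log10 CFU was reported.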

Candida dubliniensis [2] = test: Antifungal activity against Candida dubliniensis 9456 by hemocytometry
Procedure, shortened: (§2)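 Minimal fungicidal concentration from the broth dilution test, defined as the lowest drug level giving ≥99.9% reduction in CFU/ml. Inocula were adjusted by hemocytometer.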

Candida dubliniensis [3] = test: Antifungal activity against Candida dubliniensis 9456 assessed as compound concentration at which paradoxical growth of observed after 24 hrs
Procedure, shortened: (§3)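 In the same broth dilution (CLSI M27-A3) tests, read at 24 or 48 h, this is the range of drug concentrations over which paradoxical growth appeared. It was not set when growth occurred across the whole tested range (trailing).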

Candida dubliniensis [4] = test: Antifungal activity against Candida dubliniensis 10034 by hemocytometry; procedure, shortened: as §2
Candida dubliniensis [5] = test: Antifungal activity against Candida dubliniensis FMR 10034 infected in immunosuppressed OF1 mouse assessed as fungal count in spleen at 1 mg/kg/day, iv […]; procedure, shortened: as §1
Candida dubliniensis [6] = test: Antifungal activity against Candida dubliniensis 10032 after 24 hrs; conditions: Candida dubliniensis, 10032, 24 h
Procedure, shortened: (§4)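 CLSI M27-A3 broth microdilution. Yeast inoculum was adjusted with a hemocytometer. MIC was read at 24 h or 48 h as the lowest concentration giving 50% growth inhibition.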

Candida dubliniensis [7] = test: Antifungal activity against Candida dubliniensis 9453 after 24 hrs; conditions: Candida dubliniensis, 9453, 24 h; procedure, shortened: as §4
Candida dubliniensis [8] = test: Antifungal activity against Candida dubliniensis FMR 10034 infected in OF1 mouse assessed as fungal count in kidney at 1 mg/kg/day, iv […]
Procedure, shortened: (§5)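 Immunocompetent male OF1 mice, 10 per group, were challenged i.v. with 1.5 × 10^7 CFU. Drug was given i.v. once daily at 1 or 10 mg/kg for 3 days, starting 24 h post-challenge; controls were untreated. Mice were killed 1 day after the last dose. Kidneys and spleen were homogenized in saline, serial 10-fold dilutions were plated on Sabouraud agar at 35°C for 3 days, and mean log10 CFU was reported.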

Candida dubliniensis [9] = test: Antifungal activity against Candida dubliniensis 10034 assessed as compound concentration at which paradoxical growth of observed after 24 hrs; procedure, shortened: as §3
Candida dubliniensis [10] = test: Antifungal activity against Candida dubliniensis 9453 by hemocytometry; procedure, shortened: as §2
Candida dubliniensis [11] = test: Antifungal activity against Candida dubliniensis 10031 assessed as compound concentration at which paradoxical growth of observed after 24 hrs; procedure, shortened: as §3
Candida dubliniensis [12] = test: Antifungal activity against Candida dubliniensis FMR 10034 infected in immunosuppressed OF1 mouse assessed as fungal count in kidney at 1 mg/kg/day, iv […]; procedure, shortened: as §1
Candida dubliniensis [13] = test: Antifungal activity against Candida dubliniensis FMR 10032 infected in OF1 mouse assessed as fungal count in kidney at 1 mg/kg/day, iv […]; procedure, shortened: as §5
Candida dubliniensis [14] = test: Antifungal activity against Candida dubliniensis FMR 10034 infected in OF1 mouse assessed as fungal count in kidney at 10 mg/kg/day, iv […]; procedure, shortened: as §5
Candida dubliniensis [15] = test: Antifungal activity against Candida dubliniensis 9453 after 48 hrs; conditions: Candida dubliniensis, 9453, 48 h; procedure, shortened: as §4
Candida dubliniensis [16] = test: Antifungal activity against Candida dubliniensis 10033 by hemocytometry; procedure, shortened: as §2
Candida dubliniensis [17] = test: Antifungal activity against Candida dubliniensis FMR 10032 infected in immunosuppressed OF1 mouse assessed as fungal count in kidney at 1 mg/kg/day, iv […]; procedure, shortened: as §1
Candida dubliniensis [18] = test: Antifungal activity against Candida dubliniensis 10035 after 24 hrs; conditions: Candida dubliniensis, 10035, 24 h; procedure, shortened: as §4
Candida dubliniensis [19] = test: Antifungal activity against Candida dubliniensis 10035 after 48 hrs; conditions: Candida dubliniensis, 10035, 48 h; procedure, shortened: as §4
Candida dubliniensis [20] = test: Antifungal activity against Candida dubliniensis 10031 by hemocytometry; procedure, shortened: as §2
Candida dubliniensis [21] = test: Antifungal activity against Candida dubliniensis FMR 10034 infected in OF1 mouse assessed as fungal count in spleen at 10 mg/kg/day, iv […]; procedure, shortened: as §5
Candida dubliniensis [22] = test: Antifungal activity against Candida dubliniensis 10035 by hemocytometry; procedure, shortened: as §2
Candida dubliniensis [23] = test: Antifungal activity against Candida dubliniensis 10032 by hemocytometry; procedure, shortened: as §2
Candida dubliniensis [24] = test: Antifungal activity against Candida dubliniensis 10031 after 24 hrs; conditions: Candida dubliniensis, 10031, 24 h; procedure, shortened: as §4
Candida dubliniensis [25] = test: Antifungal activity against Candida dubliniensis FMR 10032 infected in OF1 mouse assessed as fungal count in kidney at 10 mg/kg/day, iv […]; procedure, shortened: as §5
Candida dubliniensis [26] = test: Antifungal activity against Candida dubliniensis 10034 after 24 hrs; conditions: Candida dubliniensis, 10034, 24 h; procedure, shortened: as §4
Candida dubliniensis [27] = test: Antifungal activity against Candida dubliniensis 9456 after 24 hrs; conditions: Candida dubliniensis, 9456, 24 h; procedure, shortened: as §4
Candida dubliniensis [28] = test: Antifungal activity against Candida dubliniensis FMR 10032 infected in OF1 mouse assessed as fungal count in spleen at 10 mg/kg/day, iv […]; procedure, shortened: as §5
Candida dubliniensis [29] = test: Antifungal activity against Candida dubliniensis 10034 assessed as compound concentration at which paradoxical growth of observed after 48 hrs; procedure, shortened: as §3
Candida dubliniensis [30] = test: Antifungal activity against Candida dubliniensis FMR 10032 infected in OF1 mouse assessed as fungal count in spleen at 1 mg/kg/day, iv […]; procedure, shortened: as §5
Candida dubliniensis [31] = test: Antifungal activity against Candida dubliniensis 10032 after 48 hrs; conditions: Candida dubliniensis, 10032, 48 h; procedure, shortened: as §4
Candida dubliniensis [32] = test: Antifungal activity against Candida dubliniensis 9453 assessed as compound concentration at which paradoxical growth of observed after 24 hrs; procedure, shortened: as §3
Candida dubliniensis [33] = test: Antifungal activity against Candida dubliniensis 9456 after 48 hrs; conditions: Candida dubliniensis, 9456, 48 h; procedure, shortened: as §4
Candida dubliniensis [34] = test: Antifungal activity against Candida dubliniensis 10034 after 48 hrs; conditions: Candida dubliniensis, 10034, 48 h; procedure, shortened: as §4
Candida dubliniensis [35] = test: Antifungal activity against Candida dubliniensis 10035 assessed as compound concentration at which paradoxical growth of observed after 48 hrs; procedure, shortened: as §3
Candida dubliniensis [36] = test: Antifungal activity against Candida dubliniensis 10033 after 24 hrs; conditions: Candida dubliniensis, 10033, 24 h; procedure, shortened: as §4
Candida dubliniensis [37] = test: Antifungal activity against Candida dubliniensis 10033 assessed as compound concentration at which paradoxical growth of observed after 48 hrs
Procedure, shortened: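 Broth dilution susceptibility testing of yeasts per CLSI reference method M27-A3, with inocula adjusted by hemocytometer count. Wells were read at 24 and 48 h. The paradoxical growth range is the span of drug concentrations (μg/ml) over which growth reappeared above the inhibitory concentration. Where growth occurred across the entire concentration range (trailing), no range was determined.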

Candida dubliniensis [38] = test: Antifungal activity against Candida dubliniensis FMR 10034 infected in OF1 mouse assessed as fungal count in spleen at 1 mg/kg/day, iv […]; procedure, shortened: as §5
Candida dubliniensis [39] = test: Antifungal activity against Candida dubliniensis 10033 assessed as compound concentration at which paradoxical growth of observed after 24 hrs; procedure, shortened: as §3
Candida dubliniensis [40] = test: Antifungal activity against Candida dubliniensis 10031 after 48 hrs; conditions: Candida dubliniensis, 10031, 48 h; procedure, shortened: as §4
Candida dubliniensis [41] = test: Antifungal activity against Candida dubliniensis 10033 after 48 hrs; conditions: Candida dubliniensis, 10033, 48 h; procedure, shortened: as §4

CC[C@H](C)C[C@H](C)CCCCCCCCC(=O)N[C@H]1C[C@@H](O)[C@@H](NCCN)NC(=O)[C@@H]2[C@@H](O)CCN2C(=O)[C@H]([C@H](O)CCN)NC(=O)[C@H]([C@H](O)[C@@H](O)c2ccc(O)cc2)NC(=O)[C@@H]2C[C@@H](O)CN2C(=O)[C@H]([C@@H](C)O)NC1=O [CASPOFUNGIN]
log10cfu (Candida dubliniensis [1]): 1.26 | MFC (Candida dubliniensis [2]): > 16 µg/mL | Activity (Candida dubliniensis [3]): 8 µg/mL | MFC (Candida dubliniensis [4]): > 16 µg/mL | log10cfu (Candida dubliniensis [5]): 2.08 | MIC50 (Candida dubliniensis [6]): 0.06 µg/mL (≈ 0.0549 µM) | MIC50 (Candida dubliniensis [7]): 0.25 µg/mL (≈ 0.229 µM) | log10cfu (Candida dubliniensis [8]): 4.5 | Activity (Candida dubliniensis [9]): 16 µg/mL | MFC (Candida dubliniensis [10]): > 16 µg/mL | Activity (Candida dubliniensis [11]): 8 µg/mL | log10cfu (Candida dubliniensis [12]): 3.39 | log10cfu (Candida dubliniensis [13]): 3.41 | log10cfu (Candida dubliniensis [14]): 4.09 | MIC50 (Candida dubliniensis [15]): 0.25 µg/mL (≈ 0.229 µM) | MFC (Candida dubliniensis [16]): > 16 µg/mL | log10cfu (Candida dubliniensis [17]): 1.77 | MIC50 (Candida dubliniensis [18]): 0.06 µg/mL (≈ 0.0549 µM) | MIC50 (Candida dubliniensis [19]): 0.06 µg/mL (≈ 0.0549 µM) | MFC (Candida dubliniensis [20]): > 16 µg/mL | log10cfu (Candida dubliniensis [21]): 3.89 | MFC (Candida dubliniensis [22]): 0.5 µg/mL (≈ 0.457 µM) | MFC (Candida dubliniensis [23]): 4 µg/mL (≈ 3.66 µM) | MIC50 (Candida dubliniensis [24]): 0.125 µg/mL (≈ 0.114 µM) | log10cfu (Candida dubliniensis [25]): 3.08 | MIC50 (Candida dubliniensis [26]): 0.125 µg/mL (≈ 0.114 µM) | MIC50 (Candida dubliniensis [27]): 0.25 µg/mL (≈ 0.229 µM) | log10cfu (Candida dubliniensis [28]): 3.38 | Activity (Candida dubliniensis [29]): 1 µg/mL | log10cfu (Candida dubliniensis [30]): 3.56 | MIC50 (Candida dubliniensis [31]): 0.06 µg/mL (≈ 0.0549 µM) | Activity (Candida dubliniensis [32]): 8 µg/mL | MIC50 (Candida dubliniensis [33]): 0.25 µg/mL (≈ 0.229 µM) | MIC50 (Candida dubliniensis [34]): 0.25 µg/mL (≈ 0.229 µM) | Activity (Candida dubliniensis [35]): 8 µg/mL | MIC50 (Candida dubliniensis [36]): 0.25 µg/mL (≈ 0.229 µM) | Activity (Candida dubliniensis [37]): 2 µg/mL | log10cfu (Candida dubliniensis [38]): 4.21 | Activity (Candida dubliniensis [39]): 8 µg/mL | MIC50 (Candida dubliniensis [40]): 0.25 µg/mL (≈ 0.229 µM) | MIC50 (Candida dubliniensis [41]): 0.25 µg/mL (≈ 0.229 µM)
